# Source: ChEMBL document CHEMBL6134776, “New anti-ovarian cancer quinolone derivatives acting by modulating microRNA processing machinery” (RSC Med Chem, 2025)
# Active and inactive are the calls of the source. The rule behind the calls is not given here.
# Tests used:
# SK-OV-3 [1] = test: Antiproliferative activity against human SK-OV-3 cells assessed as growth inhibition measured after 72 hrs; type: functional
# Outline: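 100 000 SKOV-3 or Wi-38 cells per 35 mm dish, allowed to adhere, then given compound at scalar concentrations. First pass ran up to 200 μM (SKOV-3) or 250 μM (Wi-38), then a narrowed range. Cells counted after 72 h and GI50/CC50 taken by linear regression with 95% CI. Three experiments in triplicate, three counts per sample.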
# SKOV-3 (Homo sapiens) = test: Antiproliferative activity against human SKOV-3 cells assessed as growth inhibition measured after 72 hrs
# [2] = biological target: T1, DNA topoisomerase 1 (Homo sapiens) (UniProt P11387); test: Inhibition of human topoisomerase I at 100 uM by spectrophotometric analysis
# T1 sequence (whole entry): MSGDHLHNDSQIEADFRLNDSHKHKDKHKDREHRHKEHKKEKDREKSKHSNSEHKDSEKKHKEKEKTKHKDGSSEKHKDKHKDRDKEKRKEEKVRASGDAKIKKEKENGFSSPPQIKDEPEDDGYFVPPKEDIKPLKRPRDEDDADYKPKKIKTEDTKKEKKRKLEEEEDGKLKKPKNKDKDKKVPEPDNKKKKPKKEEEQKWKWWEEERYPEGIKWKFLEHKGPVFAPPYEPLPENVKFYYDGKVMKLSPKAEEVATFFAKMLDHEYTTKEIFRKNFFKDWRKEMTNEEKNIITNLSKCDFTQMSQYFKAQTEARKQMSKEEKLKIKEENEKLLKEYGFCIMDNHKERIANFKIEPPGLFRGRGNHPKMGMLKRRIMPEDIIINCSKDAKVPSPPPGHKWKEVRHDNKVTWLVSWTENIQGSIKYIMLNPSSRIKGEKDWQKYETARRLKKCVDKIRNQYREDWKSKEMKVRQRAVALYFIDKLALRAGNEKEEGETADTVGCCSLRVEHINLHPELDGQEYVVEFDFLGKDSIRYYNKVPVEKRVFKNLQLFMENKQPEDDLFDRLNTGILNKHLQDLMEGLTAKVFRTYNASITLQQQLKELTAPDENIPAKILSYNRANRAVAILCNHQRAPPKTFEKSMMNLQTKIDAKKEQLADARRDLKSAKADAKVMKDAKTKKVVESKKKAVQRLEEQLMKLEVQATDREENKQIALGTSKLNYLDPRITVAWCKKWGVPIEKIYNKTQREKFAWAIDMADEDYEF
# SK-OV-3 [3] = test: Effect on Bcl-Xl level in human SK-OV-3 cells by Western blot analysis; type: functional, cell-based
# Outline: (§1)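 SKOV-3 and A2780 given 30 μM compound for 72 h. Protein extracts run on 4–12% bis–tris gels and blotted to nitrocellulose, blocked in 5% milk. Probed for cleaved PARP and Bcl-XL, with β-actin as loading control.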
# MCF7 = test: Antiproliferative activity against human MCF7 cells assessed as growth inhibition at 30 uM measured after 72 hrs; type: functional, cell-based
# Outline: (§2)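 Cells dosed at 30 μM for 72 h in RPMI 1640 (A2780, SKOV-3) or DMEM (MCF-7, A549, HCT-116), 10% FBS, 37 °C, 5% CO2. Total and viable cell numbers taken by trypan blue with an automated counter. Viable cells given as % of DMSO; dead cells as a percentage. At least three independent experiments.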
# HCCLM3 [4] = test: Antiproliferative activity against TRBP knockout human HCCLM3 cells assessed as growth inhibition at 30 uM measured after 48 hrs by CCK-8 method; type: functional, cell-based
# Outline: (§3)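 HCCLM3 and SK-Hep-1 cells, TRBP wild-type and knockout, seeded at 10 000 cells/well and left to adhere overnight. Treated 48 h alongside a 0.1% DMSO negative control and a 125 μM enoxacin positive control. Viability read with 10% CCK-8 in DMEM, 30 min at 37 °C, at 450 nm.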
# A2780 [5] = test: Downregulation of Bcl-Xl level in human A2780 cells by Western blot analysis; type: functional, cell-based; outline: as §1
# A2780 [6] = test: Antiproliferative activity against human A2780 cells assessed as growth inhibition at 30 uM measured after 72 hrs; type: functional, cell-based; outline: as §2
# Homo sapiens = species on record: Homo sapiens; test: Inhibition of human topoisomerase II at 100 uM by spectrophotometric analysis
# A2780 [7] = test: Induction of cell death in human A2780 cells assessed as increase in percentage of dead cells at 30 uM incubated for 72 hrs by trypan blue staining based analysis; type: functional; outline: as §2
# HCCLM3 [8] = test: Antiproliferative activity against wild type human HCCLM3 cells assessed as growth inhibition at 30 uM measured after 48 hrs by CCK-8 method relative to control; type: functional, cell-based; outline: as §3
# SK-HEP1 [9] = test: Antiproliferative activity against TRBP knockout human SK-HEP1 cells assessed as growth inhibition at 50 uM measured after 48 hrs by CCK-8 method; type: functional, cell-based; outline: as §3
# SK-HEP1 [10] = test: Antiproliferative activity against wild type human SK-HEP1 cells assessed as growth inhibition at 50 uM measured after 48 hrs by CCK-8 method; type: functional, cell-based; outline: as §3
# HCT-116 = test: Antiproliferative activity against human HCT-116 cells assessed as growth inhibition at 30 uM measured after 72 hrs; type: functional, cell-based; outline: as §2
# A2780 [11] = test: Induction of cell death in human A2780 cells assessed as reduction in total number of cells at 30 uM incubated for 72 hrs by trypan blue staining based analysis; type: functional; outline: as §2
# SK-OV-3 [12] = test: Effect on cleaved PARP1 level in human SK-OV-3 cells by Western blot analysis; type: functional, cell-based; outline: as §1
# A2780 [13] = test: Upregulation of cleaved PARP1 level in human A2780 cells by Western blot analysis; type: functional, cell-based; outline: as §1
# A2780 [14] = test: Antiproliferative activity against human A2780 cells assessed as growth inhibition at 30 uM measured after 48 hrs in presence of cisplatin
# [15] = system: Cisplatin-resistant A2780; test: Antiproliferative activity against human Cisplatin-resistant A2780 cells assessed as growth inhibition at 30 uM measured after 48 hrs
# SK-OV-3 [16] = test: Induction of cell death in human SK-OV-3 cells assessed as reduction in total number of cells at 30 uM incubated for 72 hrs by trypan blue staining based analysis; type: functional; outline: as §2
# HeLa = test: Induction of miR-21-5p biogenesis in human HeLa cells assessed as decrease in renilla luciferase activity at 50 uM measured after 6 hrs by dual-luciferase reporter assay
# SK-HEP1 [17] = test: Antiproliferative activity against TRBP knockout human SK-HEP1cells assessed as growth inhibition at 30 uM measured after 48 hrs by CCK-8 method; type: functional, cell-based; outline: as §3
# SK-HEP1 [18] = test: Antiproliferative activity against wild type human SK-HEP1 cells assessed as growth inhibition at 30 uM measured after 48 hrs by CCK-8 method; type: functional, cell-based; outline: as §3
# HEK-293T = test: Induction of RNAi enhancing activity in HEK293T cells transfected with shGAPDH assessed as decrease in amount of GAPDH mRNA at 50 uM incubated for 48 hrs by qRT-PCR; type: functional, cell-based; settings: Homo sapiens
# Outline: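 HEK-293T stably expressing shGAPDH or scrambled shRNA (lentiviral transduction, puromycin 3 μg mL−1 selection) treated 48 h at 50 μM. GAPDH mRNA measured by qRT-PCR against ATP5O, relative to sh-Scr/DMSO set to 1. At least three independent experiments.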
# [19] = system: Cisplatin-resistant A2780; test: Antiproliferative activity against human Cisplatin-resistant A2780 cells assessed as growth inhibition at 30 uM measured after 48 hrs in presence of cisplatin
# A549 = test: Antiproliferative activity against human A549 cells assessed as growth inhibition at 30 uM measured after 72 hrs; type: functional, cell-based; outline: as §2
structure (smiles),measurement,setting,value
Cc1c(N2CC(C)OC(C)C2)c(N)cc2c(=O)c(C(=O)O)cn(C3CC3)c12 (stereo not drawn),GI50,SK-OV-3 [1],100 µM
CC(C)(C)n1cc(C(=O)O)c(=O)c2cc(N)c(N3CCc4ccccc43)cc21,GI50,SK-OV-3 [1],> 100 µM
Cc1c(N2CCCCC2)c(N)cc2c(=O)c(C(=O)O)cn(C3CC3)c12,GI50,SK-OV-3 [1],> 100 µM
Cc1c(N2Cc3ccccc3C2)c(N)cc2c(=O)c(C(=O)O)cn(C3CC3)c12,GI50 at 72 h,SKOV-3 (Homo sapiens),≥ 25 µM
Nc1cc2c(=O)c(C(=O)O)cn(C3CC3)c2cc1N1CCc2ncncc2C1,GI50 at 72 h,SKOV-3 (Homo sapiens),≥ 25 µM
Cc1c(N2CCC(O)CC2)c(N)cc2c(=O)c(C(=O)O)cn(C3CC3)c12,GI50,SK-OV-3 [1],> 100 µM
Cc1c(N2CCC3CCCCC3C2)c(N)cc2c(=O)c(C(=O)O)cn(C3CC3)c12 (stereo not drawn),GI50,SK-OV-3 [1],> 100 µM
Cc1c(N2CCOCC2)c(N)cc2c(=O)c(C(=O)O)cn(C3CC3)c12,GI50,SK-OV-3 [1],> 100 µM
O=C(O)c1cn(C2CC2)c2cc(N3CCc4ccccc4C3)c(F)cc2c1=O,inhibition,[2],inactive
same,Activity,SK-OV-3 [3],inactive
same,Activity,MCF7,Active
same,Activity,HCCLM3 [4],inactive
same,Activity,A2780 [5],Active
same,Activity,A2780 [6],Active
same,inhibition,Homo sapiens,inactive
same,Activity,A2780 [7],Active
same,Activity,HCCLM3 [8],Active
same,Activity,SK-HEP1 [9],inactive
same,Activity,SK-HEP1 [10],Active
same,Activity,HCT-116,Active
same,Activity,A2780 [11],Active
same,Activity,SK-OV-3 [12],inactive
same,Activity,A2780 [13],Active
same,Activity,A2780 [14],Active
same,Activity,[15],Active
same,Activity,SK-OV-3 [16],Active
same,Activity,HeLa,Active
same,Activity,SK-HEP1 [17],inactive
same,Activity,SK-HEP1 [18],inactive
same,Activity,HEK-293T,Active
same,Activity,[19],Active
same,Activity,A549,Active
Cc1c(NCCN2CCCCC2)c(N)cc2c(=O)c(C(=O)O)cn(C3CC3)c12,GI50 at 72 h,SKOV-3 (Homo sapiens),≥ 25 µM
